TDP2 absorb: TDP2 (human) inhibition, absorbance primary screen; O95551; inhibition, % at 12.8 µM; 370,000 tested, 0.34% active; recombinant TDP2, T5PNP hydrolysis, p-nitrophenol absorbance 415 nm;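 active = inhibition above the mean of all tested compounds plus 3 SD, set per campaign, cut at about 25% in these data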;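 note: 0% = DMSO with enzyme and 100% = buffer with substrate but no TDP2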
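Assay system: Recombinant human TDP2 | Quantity: 120 nM TDP2 per well | Incubation: 2 h at 37 °C | Signal: Epi absorbance | Evaluation: Percent inhibition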
Rin1 Abl inh: human Rin1-Abl interaction inhibition | P00519+Q13671 | TR-FRET Rin1/Abl binding, biochemical | inhibition, % at 7.35 µM | 360,000 tested, 0.4% active; in the data active = inhibition above about 5%, passing the limit was not always enough
UHRF1 MBD2 ctr: blocks human UHRF1 binding to methylated DNA | Q96T88 | UHRF1 binding to methylated oligo, TR-FRET | 370,000 tested, 0.75% active | inhibition, % at 4.4 µM; in the data active = inhibition above about 21%;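 note: UHRF1 SRA domain binding a hemimethylated CpG hairpin DNA probe; 0% = median of test compound wells and 100% = reference inhibitor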
LEDGF integ inh: blocks HIV-1 LEDGF/p75-dependent DNA integration; TR-FRET IN-LEDGF/p75 DNA integration, Eu/Cy5; inhibition, % at 3.7 µM; 370,000 tested, 0.64% active; AID 743269;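 active = inhibition above the screen-wide mean plus 3 SD, cut at about 13% in these data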;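 note: signal is the Cy5 over europium emission ratio at 671 and 618 nm; 0% = plate median of compound wells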
MBD2 DNA inh: blocks human MBD2 binding to methylated DNA; Q9UBB5; TR-FRET, MBD2 binding to methylated oligonucleotide; inhibition, % at 4.4 µM; 370,000 tested, 0.31% active; in the data active = inhibition above about 13%
TDP2 inh conf: human TDP2 inhibition, confirmation; recombinant human TDP2, absorbance read-out; inhibition, % at 12.8 µM; shares compounds with TDP2 absorb; 1,100 tested, 22% active; in the data active = inhibition above about 25%;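 note: 0% = vehicle with enzyme and 100% = no enzyme buffer only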
* marks the source's active call; other numbers are inactive results; nt = no result given. Hits are enriched below; roughly 1.9% of the tested compounds scored in any of these assays.

SMILES	TDP2 absorb	Rin1 Abl inh	UHRF1 MBD2 ctr	LEDGF integ inh	MBD2 DNA inh	TDP2 inh conf
CC(=O)N/N=C/c1c(C)[nH]n(-c2ccccc2)c1=O	28.2*	0.8	-7.7	-1.9	-4.8	-2.9
Brc1cccc(OCCCNC2CCCC2)c1	26.1*	0.3	0.8	2.3	-3.2	-6.5
COC(=O)c1ccc(Cn2ccc3ccc(-c4ccc5ccn(Cc6ccc(C(=O)OC)cc6)c5c4)cc32)cc1	10.8	nt	-3.3	0.9	-6.7	nt
COCC(=O)N/N=C/c1c(C)[nH]n(-c2ccccc2)c1=O	32.3*	3.7	-6.9	4.4	-3.9	1.8
C=CCn1c(=S)[nH]c2sccc2c1=O	60.5*	-1.9	-0.3	-1.0	-2.8	1.5
CCS(=O)(=O)c1nc(S(=O)(=O)c2ccc(C)cc2)c(N2CCN(CCO)CC2)s1	25.3*	4.7	-2.6	0.4	-1.9	3.9
COC(=O)[C@H](C)N(Cc1cn(Cc2ccccc2)nn1)S(=O)(=O)c1ccccc1Br	-15.4	nt	0.6	1.7	-5.6	nt
N#Cc1sc2nc(-c3ccccc3)cc(-c3ccco3)c2c1N	54.1*	-2.4	-5.8	7.6	-5.3	56.4*
NC(=O)c1cc2ccccc2o/c1=N\NC(=O)c1ccncc1	32.1*	-12.8	13.2	5.1	8.5	-0.2
CC1(c2nnnn2Cc2ccccc2)CCC(=O)N1CCc1c[nH]c2ccccc12 (configuration not stated)	-0.4	nt	2.6	-3.1	1.8	nt
O=C(Nc1c(-c2ccccc2)[nH][nH]c1=O)c1cccs1	41.9*	nt	10.1	12.2	-3.2	15.1
COc1ccc(NC(=O)CN(C)S(=O)(=O)c2ccc(Br)s2)cc1	24.6*	5.5	1.6	0.5	-0.1	0.8
Cc1ccc(Cn2cc(CN3CC(N4CCN(CCN(C)C)CC4)CS3(=O)=O)nn2)cc1 (configuration not stated)	-8.7	nt	18.4	-1.3	7.4	nt
O=C(NC(=S)Nc1ccccc1Cl)c1cncc(Br)c1	27.3*	1.1	-0.9	0.1	-2.0	-3.8
C/C(=N\NC(=O)CNC(=O)c1ccc(Br)cc1)c1ccco1	36.4*	0.4	-3.9	0.2	2.0	-8.7
CCCCNc1nnc(Cc2ccc(Cl)cc2)c(=O)[nH]1	28.2*	3.0	-19.0	1.0	3.0	0.1
COc1cc2c(cc1OC)CSC1C(=O)N(C)C(SC2)C(=O)N1C	4.2	nt	-4.7	-0.9	-11.7	nt
Cc1ccc(S(=O)(=O)/N=C2\C=C(Nc3cccc(C(=O)O)c3)C(=O)c3ccccc32)c(C)c1	61.9*	2.2	1.9	10.9	-1.8	70.5*
Cc1[nH]n(-c2ccccc2)c(=O)c1/C=N/N(C)c1ccccc1	42.3*	1.8	-3.5	5.0	-8.8	9.0
O=C(c1ccc(OC2CCN(C/C=C/c3ccccc3)CC2)cc1)N1CCCC1	5.9	2.9	-1.6	2.8	-4.9	nt
O=C(c1ccco1)[C@@H]1[C@@H]2C(=O)N(c3ccc(F)cc3)C(=O)[C@@H]2C2c3ccccc3C=CN21 (some centres not stated)	29.0*	nt	-9.6	11.0	-5.2	17.4
O=C(O)c1cccc(-n2cccc2/C=N/O)c1	-3.5	1.6	15.9	9.4	3.7	nt
COc1cccc(NC(=O)CN(C)C(=O)c2ccc3c(c2)CC(c2ccccc2)OC3=O)c1 (configuration not stated)	-4.0	2.3	14.2	-3.5	6.7	nt
COc1ccccc1CN=Cc1[nH]c2ccc(Br)c(Cl)c2c1O	-0.1	-9.4	-3.8	0.8	-3.5	nt
COc1c2c(cc3c1C(CC(O)Cc1ccccc1)N(C)CC3)OCO2 (configuration not stated)	25.5*	0.5	-0.4	1.9	-2.6	-1.5
SMILES	TDP2 absorb	Rin1 Abl inh	UHRF1 MBD2 ctr	LEDGF integ inh	MBD2 DNA inh	TDP2 inh conf
O=C(C=Cc1ccc(OCc2ccccc2)cc1)c1c(F)cccc1F	-13.2	nt	-1.8	2.6	-4.9	nt
COc1ccc2ccc3c(c2c1)N=C[C@]1(O3)N(C)c2ccccc2C1(C)C	41.2*	5.8	9.1	7.3	-4.5	0.2
COc1ccc(NC(=O)CN2CCN(CC(=O)Nc3cc(OC)cc(OC)c3)CC2)cc1	-5.5	0.1	2.9	2.2	4.3	nt
COc1cc(C2C(C#N)=C(N)Oc3n[nH]c(-c4cccs4)c32)cc(OC)c1O (configuration not stated)	37.1*	2.6	-14.5	7.0	-7.8	8.4
N#CC1=C(N)Oc2n[nH]c(-c3cccs3)c2C1c1cccnc1 (configuration not stated)	7.8	-0.6	-6.2	0.0	-5.0	nt
COCCCn1cc(CN2CC(N3CCCC3)CS2(=O)=O)nn1 (configuration not stated)	-0.5	nt	9.7	-1.7	5.3	nt
CCCCNC(=O)O[C@H]1CC[C@@]23CCCN2C(=O)CCC[C@H]3[C@H]1C	-4.5	nt	-0.5	-3.4	-0.4	nt
COc1cc2c(cc1OC)-c1cc3ccc(OC)c(OC)c3c[n+]1CC2	-9.0	-15.2	-17.3	-2.7	-14.4	nt
COc1ccc(CCN(C)C(=O)C2CCCN(C3CCN(Cc4ccccc4)CC3)C2)cc1OC (configuration not stated)	31.7*	-2.5	3.7	4.9	-2.6	8.6
Cc1nc2sc(C(=O)NCc3ccncc3)c(N)c2c(C)c1Cl	-3.9	nt	1.5	2.1	0.6	nt
CCN(CCCc1ccccc1)CCCc1ccccc1	-8.2	0.7	0.8	1.1	-2.6	nt
CCc1ccc(NC(=S)Nc2cccc3cnccc23)cc1	37.9*	0.5	-1.1	5.8	-9.2	6.3
COc1cccc(N2CCN(CC(=O)NCc3ccco3)CC2)c1	-3.6	nt	-0.9	-4.6	-3.6	nt
O=C(NCc1cccnc1)c1ccc2c(c1)N(Cc1ccccc1)CCS2	24.9*	-3.1	-3.0	-1.9	3.2	-3.4
CC(C(=O)NC1CCCCCC1)c1ccc([N+](=O)[O-])cc1 (configuration not stated)	24.6*	-0.2	-2.6	-2.2	2.7	-3.1
Cc1ccc(C(=O)CSc2ncn[nH]2)cc1	2.5	-3.9	-1.3	4.6	-0.6	nt
COC(=O)[C@]12C[C@H](CC(=O)NCCC(C)C)C(=O)N(Cc3cccc4ccccc34)C1=C[C@H](COCc1ccccc1)O[C@@H]2C	-6.6	nt	0.2	-2.0	1.9	nt
COc1ccc2nc(NC(=O)CN3C(=O)NC4(CCCC4)C3=O)sc2c1	63.2*	0.3	-0.7	-2.6	2.4	-0.5
CCN(CC)CCNC(=O)c1c(O)c2cc(OC)c(OC)cc2[nH]c1=O	24.6*	-0.9	17.8	3.4	9.2	4.8
Cc1ccccc1CN1CCCCC(NC(=O)c2ccccc2C(F)(F)F)C1=O (configuration not stated)	-2.7	nt	-0.3	-1.1	-0.6	nt
